Activity calls are given as the source filed them. The rule behind the calls is not given here.

One test deals with MDA-MB-435. Briefly: Antiproliferative activity against human MDA-MB-435 cells after 72 hrs. It counts as functional, cell-based. The note with it: MDA-MB-435, 72 h. A digest of the protocol:
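Cells were seeded at 5 × 10³ per well and cultured for 24 h. Test compound in DMSO (under 0.1%) was then added for 72 h. Resazurin was added for 2 h, and fluorescence was read at ex 560 nm / em 590 nm. IC50 was taken as the concentration giving a 50% fall in fluorescence versus untreated cells. Runs were done in triplicate.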

Test [1] concerns MDA-MB-231. The test is described as follows: Effect on cell morphology in human MDA-MB-231 cells assessed as change in cellular mass at 0.050 uM after 24 hrs. The test is classed as functional, cell-based. A digest of the protocol: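 MDA-MB231 cells on chamber slides treated 24 h at 50 nM, fixed in 3.7% formaldehyde, permeabilized with 0.1% Triton X-100. Stained for β-tubulin (Alexa 488 secondary), actin (Alexa 546 phalloidin) and nuclei (Hoechst 33342); imaged by fluorescence microscopy at 60× and 100×.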

Test [2] can be described thus: Antitumor activity against human U87 tumor transplanted in chick chorio-allantoic membrane assessed as reduction of tumor volume at 10 uM after 4 days. It counts as functional, U-87MG ATCC. More on the design: scale not given: the % may be the effect or the level left. In a few lines: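 U87 glioma cells (5 × 10⁶ in 20 µL medium) grafted on chick CAM on embryonic day 10; size-matched tumors grouped on day 2. 20 µL drug at 10 µM applied locally once daily, days 3–6 of tumor growth; controls got solvent. Volume V = 4/3πr³ from length and width, six tumors per group.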

In test [3] the test system is K562. Briefly: Cell cycle arrest in human K562 cells assessed as accumulation at G2/M phase at 1 uM after 24 hrs by flow cytometry. The test is classed as functional. The note with it: in the assay text read “at 0.1 uM” for “at 1 uM”. In a few lines:
(§1)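 Exponentially growing K562 cells exposed to compound or DMSO for 6, 16 or 24 h; cell-cycle phase distribution determined by flow cytometry; data representative of three independent experiments.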
For orientation: A flow cytometer gives signals particle by particle.

The test system of test [4] is K562. Briefly: Cell cycle arrest in human K562 cells assessed as accumulation at G0/G1 phase at 0.5 uM after 16 hrs by flow cytometry. It counts as functional. A digest of the protocol:
as §1

Test [5] has as its system K562. Briefly: Induction of apoptosis in human K562 cells assessed as activation of caspase 3 at 0.01 to 1 uM after 24 hrs by microtitre plate fluorimeter. It counts as functional, cell-based. A digest of the protocol:
(§2)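 Cells seeded 5 × 10⁴/well, then after 24 h given compound at 1, 0.1 or 0.01 µM, or 0.1% DMSO as negative control, for 24 h. Caspase-3/7 substrate in homogeneous assay buffer added; fluorescence read at 527 nm after 1 h.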

Test [6] deals with K562. The test is described as follows: Cell cycle arrest in human K562 cells assessed as accumulation at G0/G1 phase at 0.05 uM after 24 hrs by flow cytometry. The test is classed as functional. A digest of the protocol: as §1
Another test concerns HCT-116. Briefly: Induction of apoptosis in human HCT116 cells assessed as activation of caspase 7 at 0.01 to 1 uM after 24 hrs by microtitre plate fluorimeter. The test is classed as functional, cell-based. In a few lines:
as §2

In the next test the test system is MCF7. The test is described as follows: Cell cycle arrest in human MCF7 cells assessed as accumulation at G2/M phase at 0.05 uM after 24 hrs by flow cytometry.
Test [7] has as its system K562. Briefly: Cell cycle arrest in human K562 cells assessed as accumulation at G2/M phase at 0.5 uM after 16 hrs by flow cytometry. The test is classed as functional. In a few lines: as §1
Test [8] concerns K562. Briefly: Cell cycle arrest in human K562 cells assessed as accumulation at G0/G1 phase at 1 uM after 16 hrs by flow cytometry. It counts as functional. A digest of the protocol: as §1
For test [9], the system named is MDA-MB-231. Briefly: Induction of apoptosis in human MDA-MB-231 cells assessed as activation of caspase 7 at 0.01 to 1 uM after 24 hrs by microtitre plate fluorimeter. The test is classed as functional, cell-based. In a few lines: as §2
Test [10] relates to K562. Briefly: Cell cycle arrest in human K562 cells assessed as accumulation at S phase at 1 uM after 16 hrs by flow cytometry. It counts as functional. In a few lines:
as §1

Test [11] concerns K562. Briefly: Cell cycle arrest in human K562 cells assessed as accumulation at G0/G1 phase at 0.5 uM after 6 hrs by flow cytometry. It counts as functional. In a few lines:
as §1

For orientation: IC50 means the point on the concentration scale where inhibition reaches its midpoint. Regarding `CC[C@@H]1NC(=O)c2[nH]c3ccccc3c2-c2ccccc21`, the midpoint of inhibition in the test with MDA-MB-435, the IC50, lay at 70 nM. Also, the outcome with MDA-MB-231 [1], in the test on K562 [5], in the test with HCT-116 and in the test on MDA-MB-231 [9] was Active. Further, the Activity in [2] was determined as 76%; with K562 [3], 20.3%; with K562 [4] it was 0.6%; in the test with K562 [6], 14.6%; with MCF7, 65.6%; in the test with K562 [7] it was 51.5%. Also, the results for the Activity with K562 [8], in the test on K562 [10] and with K562 [11] were 2.4%, 52.8% and 0.2%, respectively.

For the origin of these results see ChEMBL document CHEMBL1150426, “New C5-alkylated indolobenzazepinones acting as inhibitors of tubulin polymerization: cytotoxic and antitumor activities” (J Med Chem, 2008).
